The results in this text go back to article PMC8943622 (Journal of Cerebral Blood Flow & Metabolism, 2021).

SMILES strings stand for the structures. Where “and” joins values, the source holds several entries; their conditions need not be identical. Equal entries are not always repeated. Where two headings read alike, the source gives them in different places.

Series [1] relates to MAGL. Briefly: [18F]T-401 PET after JW642 pretreatment. It is filed as in vivo, rhesus monkey (Macaca mulatta).
The target in series [2] is T1, MAGL (Macaca mulatta, UniProt H9ESL3).
T1 sequence (H9ESL3 1-303): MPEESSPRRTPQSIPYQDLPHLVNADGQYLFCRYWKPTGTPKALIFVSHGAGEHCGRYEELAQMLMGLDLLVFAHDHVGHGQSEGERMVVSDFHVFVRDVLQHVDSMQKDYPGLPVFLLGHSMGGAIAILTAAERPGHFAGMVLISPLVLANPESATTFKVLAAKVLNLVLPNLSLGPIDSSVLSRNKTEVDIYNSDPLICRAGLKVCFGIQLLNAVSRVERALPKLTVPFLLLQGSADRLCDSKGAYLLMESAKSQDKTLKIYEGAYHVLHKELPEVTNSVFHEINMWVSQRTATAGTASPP
The experiment in a line: In vivo Scatchard plot analysis of baseline [18F]T-401 PET data. Also on record: species or system rhesus monkey. In a few lines: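 Three male rhesus monkeys (5–7 kg) were given ketamine 10 mg/kg i.m., then intubated and kept on 1–2% isoflurane, with a heating pad. After a 68Ge–68Ga transmission scan, a 120 min 3D list-mode emission scan began at i.v. radioligand injection (356 ± 50 MBq, 343 ± 68 GBq/μmol). Baseline data were analysed by Scatchard plot to give KD and Bmax in representative ROIs.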

The nature of series [3]: Radiometabolite analysis of [18F]T-401 in arterial plasma. Conditions: 30 min after injection; baseline and JW642 blockade. It is filed as in vivo, rhesus monkey. In a few lines: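 Anaesthetised monkeys had 24 serial saphenous-artery samples taken over the 120 min scan. Plasma was separated at 15000 × g, 3 min, 4 °C. Samples from 2, 5, 10, 30, 60, 90 and 120 min went to HPLC (Atlantis T3, acetonitrile/H2O 40/60, 1.0 mL/min, 254 nm). Decay-corrected parent-to-total radioactivity came from peak areas. Blockade used i.v. test compound 0.01–0.3 mg/kg, 5 min before the radioligand, in one monkey.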

Series [4] has as its system MAGL. It is filed as in vivo, rhesus monkey (Macaca mulatta). Conditions: baseline; for VT mean: mean of three monkeys; for VT: M187.

Turning to `O=C(OC(C(F)(F)F)C(F)(F)F)N1CCN(Cc2cccc(Oc3ccccc3)c2)CC1` [JW642], the “EC50, plasma JW642 concentration inducing 50% occupancy of MAGL” value in series [1] (Hill's plot of occupancy versus plasma concentration, monkey M187) is 0.126 µg/mL and 0.1261 µg/mL. In addition, the MAGL occupancy in series [1] (JW642 0.01 mg/kg i.v., Lassen's plot) is 20%; in series [1] (JW642 0.3 mg/kg i.v., Lassen's plot, 0.3 mg/kg), 94% and 93%.
As a reminder, the Kd is the equilibrium constant for the complex coming apart. Consider `Cc1ccnc([18F])c1-c1cccc(N2C[C@H](N3CCN(C(=O)c4nccs4)CC3)CC2=O)c1` [[^18F]T-401, (4R)-1-{3-[2-[^18F]fluoro-4-methylpyridin-3-yl]phenyl}-4-[4-(1,3-thiazol-2-ylcarbonyl)piperazin-1-yl]pyrrolidin-2-one], for which the “non-displaceable distribution volume (VND)” value in series [1] (Lassen's plot, averaged x-intercept of regression lines, monkey brain) is 0.69 mL/cm^3. Besides, the “VND as portion of VT” value in series [1] (pons) came out at 14.6%. Besides, the Kd in series [2] (FCX) stood at 4.18 nM; in series [2] (HIP) it was 1.09 nM. The “parent fraction in arterial plasma” value in series [3] is reported as “approximately 30%”. Further, the VT mean in series [4] (CB) amounted to 7.17 mL/cm^3; in series [4] (FCX) it was 11.7 mL/cm^3; in series [4] (HIP), 5.95 mL/cm^3; in series [4] (OCC), 9.96 mL/cm^3; in series [4] (Pons), 4.73 mL/cm^3; in series [4] (STR), 9.05 mL/cm^3. The VT mean in series [4] (THA) is 6.36 mL/cm^3. In addition, the values for the VT in series [4] (OCC) and in series [4] (STR) were 11.89 mL/cm^3 and 12.51 mL/cm^3, respectively. Also, in series [4] (monkey brain), the “time of peak brain uptake after injection” value is 5 to 15 min. Further, the “mean VT, upper end of range” value in series [4] (printed as striatum) was 11.7 mL/cm^3.
